ChEMBL document CHEMBL4184298, “Development of Potent Inhibitors of Receptor Tyrosine Kinases by Ligand-Based Drug Design and Target-Biased Phenotypic Screening” (J Med Chem, 2018)

Legend:
[1] = biological target: RAC-alpha serine/threonine-protein kinase (Homo sapiens, UniProt P31749); assay: Inhibition of AKT (unknown origin) using poly [Glu, Try] 4:1 as substrate in presence of [gamma-33P]ATP
In short: (§1)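 Radiometric assay on recombinant kinase: ³³P incorporation into the kinase substrate was measured and activity was expressed relative to a DMSO control.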

[2] = biological target: Mast/stem cell growth factor receptor Kit (Homo sapiens, UniProt P10721); assay: Inhibition of wild-type human partial length KIT (I571 to D952 residues) expressed in bacterial expression system using poly [Glu, Try] 4:1 as substrate in presence of [gamma-33P]ATP; in short: as §1
[3] = biological target: Proto-oncogene tyrosine-protein kinase receptor Ret (Homo sapiens, UniProt P07949); assay: Inhibition of wild-type human partial length RET (E713 to D1014 residues) expressed in bacterial expression system using poly [Glu, Try] 4:1 as substrate in presence of [gamma-33P]ATP; in short: as §1
[4] = biological target: T1, Tyrosine-protein kinase receptor TYRO3 (Homo sapiens, UniProt Q06418); assay: Inhibition of wild-type human partial length TYRO3 (S497 to T814 residues) expressed in bacterial expression system using poly [Glu, Try] 4:1 as substrate in presence of [gamma-33P]ATP; in short: as §1
T1 sequence (Q06418 whole entry): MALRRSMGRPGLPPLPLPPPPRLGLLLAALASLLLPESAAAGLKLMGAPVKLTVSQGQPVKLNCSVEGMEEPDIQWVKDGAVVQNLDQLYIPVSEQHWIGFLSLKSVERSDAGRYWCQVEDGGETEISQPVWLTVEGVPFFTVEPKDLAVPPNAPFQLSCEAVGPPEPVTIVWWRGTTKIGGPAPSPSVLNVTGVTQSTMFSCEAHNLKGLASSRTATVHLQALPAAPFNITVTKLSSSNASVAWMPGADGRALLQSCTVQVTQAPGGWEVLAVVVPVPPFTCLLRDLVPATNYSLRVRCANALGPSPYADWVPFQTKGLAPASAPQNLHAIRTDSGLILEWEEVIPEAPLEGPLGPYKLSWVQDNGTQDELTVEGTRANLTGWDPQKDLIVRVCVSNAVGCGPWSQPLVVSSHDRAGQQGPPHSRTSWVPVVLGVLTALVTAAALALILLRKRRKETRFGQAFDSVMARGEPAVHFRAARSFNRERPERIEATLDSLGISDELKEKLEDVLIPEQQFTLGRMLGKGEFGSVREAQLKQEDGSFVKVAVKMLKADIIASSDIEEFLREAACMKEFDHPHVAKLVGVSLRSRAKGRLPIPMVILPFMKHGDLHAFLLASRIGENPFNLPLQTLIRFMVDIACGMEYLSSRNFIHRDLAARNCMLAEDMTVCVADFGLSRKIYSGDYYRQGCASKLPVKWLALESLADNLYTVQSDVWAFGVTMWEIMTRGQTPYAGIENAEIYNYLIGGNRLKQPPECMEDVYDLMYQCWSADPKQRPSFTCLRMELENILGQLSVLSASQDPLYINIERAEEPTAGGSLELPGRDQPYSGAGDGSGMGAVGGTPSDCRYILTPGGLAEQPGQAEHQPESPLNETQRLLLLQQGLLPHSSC

[5] = biological target: T2, Aurora kinase A (Homo sapiens, UniProt O14965); assay: Inhibition of human partial length Aurora A (E122 to K401 residues) expressed in mammalian expression system using poly [Glu, Try] 4:1 as substrate in presence of [gamma-33P]ATP; in short: as §1
T2 sequence (O14965 whole entry): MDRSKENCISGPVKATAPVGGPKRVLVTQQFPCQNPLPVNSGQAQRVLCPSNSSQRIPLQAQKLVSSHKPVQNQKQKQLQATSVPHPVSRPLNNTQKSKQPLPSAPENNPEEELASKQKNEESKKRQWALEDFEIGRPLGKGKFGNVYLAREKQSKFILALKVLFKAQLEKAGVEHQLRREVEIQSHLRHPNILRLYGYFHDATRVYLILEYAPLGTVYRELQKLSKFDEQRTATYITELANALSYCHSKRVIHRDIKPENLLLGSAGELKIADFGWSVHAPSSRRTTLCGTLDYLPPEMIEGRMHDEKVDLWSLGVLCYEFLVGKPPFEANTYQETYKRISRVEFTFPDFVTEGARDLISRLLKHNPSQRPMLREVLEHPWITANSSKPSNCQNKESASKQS

[6] = biological target: Serine/threonine-protein kinase mTOR (Homo sapiens, UniProt P42345); assay: Inhibition of wild-type human partial length MTOR (L1382 to W2549 residues) expressed in mammalian expression system using poly [Glu, Try] 4:1 as substrate in presence of [gamma-33P]ATP; in short: as §1
[7] = biological target: Hepatocyte growth factor receptor (Homo sapiens, UniProt P08581); assay: Inhibition of wild-type human partial length MET (D1010 to S1367 residues) expressed in bacterial expression system using poly [Glu, Try] 4:1 as substrate in presence of [gamma-33P]ATP; in short: as §1
Chain of Hepatocyte growth factor receptor (P08581 whole entry, the tested form may be a part): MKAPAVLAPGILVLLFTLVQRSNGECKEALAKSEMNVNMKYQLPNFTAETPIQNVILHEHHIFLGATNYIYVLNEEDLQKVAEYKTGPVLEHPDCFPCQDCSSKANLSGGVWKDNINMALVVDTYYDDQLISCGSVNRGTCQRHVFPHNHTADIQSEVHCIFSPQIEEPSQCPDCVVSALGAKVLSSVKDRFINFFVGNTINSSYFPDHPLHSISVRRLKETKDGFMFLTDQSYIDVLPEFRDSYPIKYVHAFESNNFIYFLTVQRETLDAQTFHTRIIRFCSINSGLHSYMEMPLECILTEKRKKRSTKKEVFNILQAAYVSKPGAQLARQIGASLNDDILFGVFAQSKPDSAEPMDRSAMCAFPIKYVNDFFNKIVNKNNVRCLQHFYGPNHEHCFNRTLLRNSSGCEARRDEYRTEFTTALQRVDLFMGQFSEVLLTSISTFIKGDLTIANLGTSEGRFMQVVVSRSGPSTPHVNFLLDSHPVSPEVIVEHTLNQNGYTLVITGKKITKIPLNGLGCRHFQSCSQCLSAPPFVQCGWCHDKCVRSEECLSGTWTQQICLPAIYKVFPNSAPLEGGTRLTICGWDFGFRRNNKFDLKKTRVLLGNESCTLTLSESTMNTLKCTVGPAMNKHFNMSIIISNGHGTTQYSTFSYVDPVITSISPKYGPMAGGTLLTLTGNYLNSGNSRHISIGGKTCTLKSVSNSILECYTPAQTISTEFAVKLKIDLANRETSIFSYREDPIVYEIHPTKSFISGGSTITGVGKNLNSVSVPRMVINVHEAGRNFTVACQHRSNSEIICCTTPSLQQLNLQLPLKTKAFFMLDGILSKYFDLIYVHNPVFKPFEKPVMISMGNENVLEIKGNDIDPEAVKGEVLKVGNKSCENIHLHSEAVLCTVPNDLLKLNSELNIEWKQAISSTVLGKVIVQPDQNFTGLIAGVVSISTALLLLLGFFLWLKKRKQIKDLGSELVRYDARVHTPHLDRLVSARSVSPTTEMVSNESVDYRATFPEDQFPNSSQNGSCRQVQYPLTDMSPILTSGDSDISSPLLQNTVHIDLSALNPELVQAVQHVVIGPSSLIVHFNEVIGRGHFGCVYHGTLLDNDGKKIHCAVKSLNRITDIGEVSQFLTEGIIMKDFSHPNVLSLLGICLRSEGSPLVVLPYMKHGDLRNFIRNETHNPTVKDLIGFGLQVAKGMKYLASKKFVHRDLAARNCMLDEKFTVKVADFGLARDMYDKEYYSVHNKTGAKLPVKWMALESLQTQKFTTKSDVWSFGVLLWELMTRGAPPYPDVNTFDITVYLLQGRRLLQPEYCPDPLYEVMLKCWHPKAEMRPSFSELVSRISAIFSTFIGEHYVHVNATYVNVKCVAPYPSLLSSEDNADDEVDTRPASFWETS

Chain of Proto-oncogene tyrosine-protein kinase receptor Ret (P07949 whole entry, the tested form may be a part): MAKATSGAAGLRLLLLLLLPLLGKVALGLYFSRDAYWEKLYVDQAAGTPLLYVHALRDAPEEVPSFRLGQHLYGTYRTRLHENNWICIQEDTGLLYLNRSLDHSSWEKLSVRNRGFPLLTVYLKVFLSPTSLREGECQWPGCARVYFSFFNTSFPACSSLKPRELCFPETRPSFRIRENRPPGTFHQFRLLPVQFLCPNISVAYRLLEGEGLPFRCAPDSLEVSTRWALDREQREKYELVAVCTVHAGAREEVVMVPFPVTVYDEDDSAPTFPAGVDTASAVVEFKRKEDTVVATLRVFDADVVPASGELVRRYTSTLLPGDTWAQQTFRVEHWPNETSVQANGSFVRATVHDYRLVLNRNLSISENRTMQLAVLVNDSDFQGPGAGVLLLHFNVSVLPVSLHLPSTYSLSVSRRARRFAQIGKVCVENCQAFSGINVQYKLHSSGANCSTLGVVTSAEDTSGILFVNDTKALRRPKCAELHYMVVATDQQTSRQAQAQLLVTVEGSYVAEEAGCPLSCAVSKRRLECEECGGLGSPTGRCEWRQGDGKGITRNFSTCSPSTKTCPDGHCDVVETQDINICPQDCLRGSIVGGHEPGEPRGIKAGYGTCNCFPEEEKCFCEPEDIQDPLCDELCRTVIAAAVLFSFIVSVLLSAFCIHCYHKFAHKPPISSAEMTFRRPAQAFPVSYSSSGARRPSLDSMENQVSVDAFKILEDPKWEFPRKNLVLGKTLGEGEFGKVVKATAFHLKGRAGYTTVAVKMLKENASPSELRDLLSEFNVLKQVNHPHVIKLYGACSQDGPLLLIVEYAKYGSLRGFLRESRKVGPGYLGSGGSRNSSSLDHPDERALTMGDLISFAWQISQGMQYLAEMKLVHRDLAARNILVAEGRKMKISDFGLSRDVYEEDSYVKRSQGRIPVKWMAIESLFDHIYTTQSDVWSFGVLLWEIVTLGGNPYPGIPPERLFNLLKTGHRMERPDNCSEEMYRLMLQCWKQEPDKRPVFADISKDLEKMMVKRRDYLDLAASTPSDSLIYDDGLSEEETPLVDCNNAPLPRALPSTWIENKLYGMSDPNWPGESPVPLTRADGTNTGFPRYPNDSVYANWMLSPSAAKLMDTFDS
Chain of RAC-alpha serine/threonine-protein kinase (P31749 whole entry): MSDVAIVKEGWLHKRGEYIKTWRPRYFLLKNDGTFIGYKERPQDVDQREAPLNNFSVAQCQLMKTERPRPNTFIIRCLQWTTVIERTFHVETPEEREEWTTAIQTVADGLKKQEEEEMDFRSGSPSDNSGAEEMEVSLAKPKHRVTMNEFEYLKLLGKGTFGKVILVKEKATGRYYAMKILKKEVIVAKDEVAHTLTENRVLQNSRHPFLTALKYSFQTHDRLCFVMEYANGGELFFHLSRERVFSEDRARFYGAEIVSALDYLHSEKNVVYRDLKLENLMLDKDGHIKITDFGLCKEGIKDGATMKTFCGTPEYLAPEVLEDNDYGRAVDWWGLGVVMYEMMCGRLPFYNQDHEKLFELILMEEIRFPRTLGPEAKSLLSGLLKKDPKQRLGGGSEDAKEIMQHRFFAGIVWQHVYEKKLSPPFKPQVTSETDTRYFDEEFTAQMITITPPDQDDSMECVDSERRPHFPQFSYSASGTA
Chain of Mast/stem cell growth factor receptor Kit (P10721 whole entry, the tested form may be a part): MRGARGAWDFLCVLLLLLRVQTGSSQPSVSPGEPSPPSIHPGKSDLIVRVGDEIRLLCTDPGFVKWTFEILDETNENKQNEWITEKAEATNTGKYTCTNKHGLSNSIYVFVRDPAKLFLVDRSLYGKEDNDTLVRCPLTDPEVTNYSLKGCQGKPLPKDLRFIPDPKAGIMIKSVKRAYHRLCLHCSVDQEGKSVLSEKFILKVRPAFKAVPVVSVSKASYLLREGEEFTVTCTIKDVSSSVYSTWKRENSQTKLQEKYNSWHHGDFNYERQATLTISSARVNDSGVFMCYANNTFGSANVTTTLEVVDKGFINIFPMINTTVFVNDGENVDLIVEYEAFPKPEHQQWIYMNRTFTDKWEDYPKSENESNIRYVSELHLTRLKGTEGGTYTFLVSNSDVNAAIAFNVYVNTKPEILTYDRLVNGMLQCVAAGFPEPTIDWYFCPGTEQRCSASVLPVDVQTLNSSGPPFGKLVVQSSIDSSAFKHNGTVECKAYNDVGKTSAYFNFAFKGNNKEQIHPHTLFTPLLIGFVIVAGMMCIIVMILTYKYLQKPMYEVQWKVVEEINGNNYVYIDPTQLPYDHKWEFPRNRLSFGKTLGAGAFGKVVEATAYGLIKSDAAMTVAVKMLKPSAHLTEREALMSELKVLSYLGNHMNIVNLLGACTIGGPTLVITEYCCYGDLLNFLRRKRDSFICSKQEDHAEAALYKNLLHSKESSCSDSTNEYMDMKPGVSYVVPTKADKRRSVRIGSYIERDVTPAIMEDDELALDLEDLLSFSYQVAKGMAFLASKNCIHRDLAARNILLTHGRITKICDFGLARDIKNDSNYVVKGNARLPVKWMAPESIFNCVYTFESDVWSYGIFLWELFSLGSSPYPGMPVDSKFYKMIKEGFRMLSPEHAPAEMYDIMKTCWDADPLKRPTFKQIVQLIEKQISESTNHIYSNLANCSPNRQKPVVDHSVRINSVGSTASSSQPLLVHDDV

CNc1ncc2c(-c3ccc(N4CCN(C)CC4)nc3)nn(CC3CCCC3)c2n1
IC50 [1]: > 10 µM | IC50 [2]: 0.36 µM | IC50 [3]: 0.06 µM | IC50 [4]: 3.67 µM | IC50 [5]: 0.03 µM | IC50 [6]: > 10 µM | IC50 [7]: 3.5 µM

CNc1ncc2c(-c3ccc(N4CCN(C(=O)C(C)(C)C)CC4)nc3)nn(CC3CCCC3)c2n1
IC50 [1]: > 10 µM | IC50 [2]: > 10 µM | IC50 [3]: > 10 µM | IC50 [4]: > 10 µM | IC50 [5]: 0.61 µM | IC50 [6]: > 10 µM | IC50 [7]: > 10 µM

CNc1ncc2c(-c3ccc(OC)cc3)nn(CC3OCCO3)c2n1
IC50 [1]: > 10 µM | IC50 [2]: > 10 µM | IC50 [3]: 1.2 µM | IC50 [4]: > 10 µM | IC50 [5]: 0.56 µM | IC50 [6]: > 10 µM | IC50 [7]: > 10 µM

Nc1nc(Nc2ccc3c(c2)CC[C@@H](N2CCCC2)CC3)nn1-c1cc2c(nn1)-c1ccccc1CCC2 [BEMCENTINIB]
IC50 [1]: > 10 µM | IC50 [2]: 1 µM | IC50 [3]: 0.003 µM | IC50 [4]: 0.017 µM | IC50 [5]: 0.026 µM | IC50 [6]: > 10 µM | IC50 [7]: 3.4 µM

CCN1CCN(c2ccc(-c3nn(Cc4cn(Cc5ccccc5)nn4)c4nc(NC)ncc34)cn2)CC1
IC50 [1]: 1.9 µM | IC50 [2]: > 10 µM | IC50 [3]: 6.2 µM | IC50 [4]: 1.9 µM | IC50 [5]: > 10 µM | IC50 [6]: > 10 µM | IC50 [7]: 6.3 µM

CNc1ncc2c(-c3ccc(N4CCNCC4)cc3)nn(Cc3cn(Cc4ccccc4)nn3)c2n1
IC50 [1]: > 10 µM | IC50 [2]: > 10 µM | IC50 [3]: > 10 µM | IC50 [4]: > 10 µM | IC50 [5]: > 10 µM | IC50 [6]: > 10 µM | IC50 [7]: > 10 µM

CNc1ncc2c(-c3ccc(N4CCN(C)CC4)nc3)nn(Cc3cn(Cc4ccccc4)nn3)c2n1
IC50 [1]: > 10 µM | IC50 [2]: > 10 µM | IC50 [3]: 0.9 µM | IC50 [4]: > 10 µM | IC50 [5]: 0.73 µM | IC50 [6]: > 10 µM | IC50 [7]: > 10 µM

CNc1ncc2c(-c3ccc(N4CCNCC4)nc3)nn(CC3CCCC3)c2n1
IC50 [1]: > 10 µM | IC50 [2]: 1.1 µM | IC50 [3]: 0.05 µM | IC50 [4]: > 10 µM | IC50 [5]: 0.16 µM | IC50 [6]: > 10 µM | IC50 [7]: 2.1 µM

CNc1ncc2c(-c3ccc(N4CCNCC4)nc3)nn(CC3OCCO3)c2n1
IC50 [1]: > 10 µM | IC50 [2]: 7.5 µM | IC50 [3]: 0.16 µM | IC50 [4]: > 10 µM | IC50 [5]: 0.66 µM | IC50 [6]: > 10 µM | IC50 [7]: > 10 µM

CNc1ncc2c(-c3ccc(N4CCNCC4)nc3)nn(Cc3cn(-c4ccsc4C(=O)OC)nn3)c2n1
IC50 [1]: > 10 µM | IC50 [2]: > 10 µM | IC50 [3]: 0.43 µM | IC50 [4]: > 10 µM | IC50 [5]: 0.79 µM | IC50 [6]: > 10 µM | IC50 [7]: > 10 µM

CNc1ncc2c(-c3ccc(N4CCN(C(=O)C(C)(C)C)CC4)nc3)nn(Cc3cn(Cc4ccccc4)nn3)c2n1
IC50 [1]: > 10 µM | IC50 [2]: > 10 µM | IC50 [3]: 4 µM | IC50 [4]: > 10 µM | IC50 [5]: 0.84 µM | IC50 [6]: > 10 µM | IC50 [7]: > 10 µM

CCN1CCN(c2ccc(-c3nn(CC4CCCC4)c4nc(NC)ncc34)cn2)CC1
IC50 [1]: > 10 µM | IC50 [2]: 1.8 µM | IC50 [3]: 0.44 µM | IC50 [4]: > 10 µM | IC50 [5]: 0.28 µM | IC50 [6]: > 10 µM | IC50 [7]: > 10 µM
